Activity calls are given as the source filed them. The calls are words filed in the database; no cut-off is given here.
Tests used:
[1] = Cell cycle arrest in human 293T cells assessed as accumulation at sub-G1 phase at 4 uM after 24 hrs using propidium iodide staining by FACS; format: functional, cell-based; conditions: HEK-293T
In short: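 293T cells exposed to 4 µM agents for 24 h, harvested by trypsinization and fixed in 50% cold ethanol at −20 °C. Washed in PBS, then RNase A (100 µg/mL) for 20 min at 37 °C. DNA content of 10,000 events read by flow cytometry. Result is % of cells in the sub-G1 peak.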

[2] = tested on: A2058; test: Cytotoxicity against human A2058 cells assessed as survival at 4 uM after 24 hrs by MTT assay; format: functional; conditions: A2058, 24 h, read-out: Survival
In short: (§1)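 Cells seeded at 2500 cells/well, incubated overnight, then exposed to agents at 4 µM for 24 h. Medium replaced with MTT dye, 2 h at 37 °C. Formazan dissolved in DMSO, absorbance read at 540 nm. Survival expressed as % of untreated control.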

[3] = tested on: A-375; test: Cytotoxicity against human A375 cells assessed as survival at 4 uM after 24 hrs by MTT assay; format: functional; conditions: A-375, 24 h, read-out: Survival; in short: as §1
[4] = Cytotoxicity against human 293T cells assessed as survival at 4 uM after 24 hrs by MTT assay; format: cell-based, HEK-293T; conditions: read-out: Survival; in short: as §1
[5] = tested on: MCF7; test: Cytotoxicity against human MCF7 cells assessed as survival at 4 uM after 24 hrs by MTT assay; format: functional; conditions: MCF7, 24 h, read-out: Survival; in short: as §1
[6] = tested on: NCI-H1355; test: Cytotoxicity against human NCI-H1355 cells assessed as survival at 4 uM after 24 hrs by MTT assay; format: functional; conditions: NCI-H1355, 24 h, read-out: Survival; in short: as §1
[7] = tested on: HEK-293T; test: Induction of apoptosis in human 293T cells assessed as degradation of caspase 3 after 24 hrs by Western blot analysis; format: functional, cell-based
In short: (§2)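 293T cells were exposed for 24 h to graded concentrations (0, 1, 2 and 4 µM shown) or to 4 µM agent. Cell lysates were immunoblotted for caspase-3 (CPP32) and p53, with actin as the loading control. Primary antibody ran 2 h at room temperature or overnight at 4 °C, then HRP secondary 1 h at room temperature, with chemiluminescent detection.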

[8] = tested on: HEK-293T; test: Induction of apoptosis in human 293T cells assessed as decrease in p53 protein expression at 1 uM after 24 hrs by Western blot analysis; format: functional, cell-based; in short: as §2
[9] = tested on: SW-620; test: Cytotoxicity against human SW620 cells after 24 hrs by MTT assay; format: functional; conditions: SW-620, 24 h
[10] = tested on: OVCAR-8; test: Cytotoxicity against human OVCAR8 cells after 24 hrs by MTT assay; format: functional; conditions: OVCAR-8, 24 h
[11] = tested on: HEK-293T; test: Induction of apoptosis in human 293T cells at 4 uM after 24 hrs using annexin V-FITC staining by FACS; format: functional
In short: (§3)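 293T cells were treated for 24 h with 4 µM agent or graded concentrations, then harvested by trypsinization and centrifugation. Annexin V-FITC was added to 10⁶ cells per sample, with simultaneous PI staining. About 10,000 cells per group were analysed by flow cytometry, with annexin V⁺/PI⁻ scored as early apoptotic.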

[12] = tested on: HEK-293T; test: Induction of apoptosis in human 293T cells assessed as necrotic cells at 4 uM after 24 hrs using annexin V-FITC/propidium iodide staining by flow cytometry; format: functional; in short: as §3
[13] = tested on: HEK-293T; test: Induction of apoptosis in human 293T cells assessed as change in morphology after 24 hrs; format: functional, cell-based
In short: (§4)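 293T cells (5×10⁵/well) were grown for one day, then treated for 24 h with 4 µM agent or graded concentrations. Morphology was photographed by phase-contrast microscopy at 200×.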

[14] = tested on: HEK-293T; test: Induction of apoptosis in human 293T cells assessed as decrease in p53 protein expression at 4 uM after 24 hrs by Western blot analysis; format: functional, cell-based; in short: as §2
[15] = tested on: HEK-293T; test: Induction of apoptosis in human 293T cells assessed as degradation of caspase 3 at 4 uM after 24 hrs by Western blot analysis; format: functional, cell-based; in short: as §2
[16] = tested on: OVCAR-3; test: Cytotoxicity against human OVCAR-3 cells after 24 hrs by MTT assay; format: functional; conditions: OVCAR-3, 24 h
[17] = tested on: T47D; test: Cytotoxicity against human T47D cells after 24 hrs by MTT assay; format: functional
[18] = tested on: HEK-293T; test: Induction of apoptosis in human 293T cells assessed as necrotic cells at 1 uM after 24 hrs using annexin V-FITC/propidium iodide staining by FACS; format: functional; in short: as §3
[19] = tested on: BT-549; test: Cytotoxicity against human BT549 cells after 24 hrs by MTT assay; format: functional; conditions: BT-549, 24 h
[20] = tested on: CCRF-CEM; test: Cytotoxicity against human CCRF-CEM cells after 24 hrs by MTT assay; format: functional
[21] = tested on: MOLT-4; test: Cytotoxicity against human MOLT4 cells after 24 hrs by MTT assay; format: functional; conditions: MOLT-4, 24 h
[22] = tested on: MDA-MB-435; test: Cytotoxicity against human MDA-MB-435 cells after 24 hrs by MTT assay; format: functional; conditions: MDA-MB-435, 24 h
[23] = tested on: SK-MEL-2; test: Cytotoxicity against human SK-MEL-2 cells after 24 hrs by MTT assay; format: functional; conditions: SK-MEL-2, 24 h
[24] = tested on: IGROV-1; test: Cytotoxicity against human IGROV1 cells after 24 hrs by MTT assay; format: functional; conditions: IGROV-1, 24 h
[25] = tested on: HEK-293T; test: Induction of apoptosis in human 293T cells assessed as DNA repair deficiency at > 2 uM; format: functional, cell-based; in short: as §2
[26] = tested on: MCF7; test: Cytotoxicity against human MCF7 cells after 24 hrs by MTT assay; format: functional; conditions: MCF7, 24 h
[27] = tested on: RPMI-8226; test: Cytotoxicity against human RPMI8226 cells after 24 hrs by MTT assay; format: functional; conditions: RPMI-8226, 24 h
[28] = tested on: RXF 393; test: Cytotoxicity against human RXF393 cells after 24 hrs by MTT assay; format: functional; conditions: RXF 393, 24 h
[29] = tested on: CAKI-1; test: Cytotoxicity against human Caki1 cells after 24 hrs by MTT assay; format: functional; conditions: CAKI-1, 24 h
[30] = tested on: HEK-293T; test: Induction of apoptosis in human 293T cells assessed as necrotic cells at 2 uM after 24 hrs using annexin V-FITC/propidium iodide staining by FACS; format: functional; in short: as §3
[31] = tested on: HEK-293T; test: Induction of apoptosis in human 293T cells assessed as early apoptotic cells at 1 uM after 24 hrs using annexin V-FITC/propidium iodide staining by FACS; format: functional; in short: as §3
[32] = tested on: HEK-293T; test: Induction of apoptosis in human 293T cells assessed as early apoptotic cells at 4 uM after 24 hrs using annexin V-FITC/propidium iodide staining by flow cytometry; format: functional; in short: as §3
[33] = tested on: HEK-293T; test: Induction of apoptosis in human 293T cells assessed as early apoptotic cells at 2 uM after 24 hrs using annexin V-FITC/propidium iodide staining by FACS; format: functional; in short: as §3
[34] = tested on: HEK-293T; test: Induction of apoptosis in human 293T cells assessed as change in morphology at 4 uM after 24 hrs; format: functional, cell-based; in short: as §4

Q: Which Activity [1] does the source give for COc1cc2c(cc1OCC=CCOCCC#Cc1ccccc1C#Cc1ccccc1)N=C[C@@H]1CCCN1C2=O here?
A: 13.3%

Q: What about the viability at 4 µM [2] of the same compound?
A: 84.5%

Q: What about the viability at 4 µM [3] of the same compound?
A: 85.7%

Q: And the viability at 24 h, 4 µM [4]?
A: 60.7%

Q: What about the viability at 4 µM [5] of the same compound?
A: 83.8%

Q: What about the viability at 4 µM [6] of the same compound?
A: 71%

Q: Which Activity [1] does the source give for COc1cc2c(cc1OC/C=C/COCC#Cc1ccccc1C#Cc1ccccc1)N=C[C@@H]1CCCN1C2=O here?
A: 13.9%

Q: What about the viability at 4 µM [2] of the same compound?
A: 43%

Q: And the viability at 4 µM [3]?
A: 42.9%

Q: What about the viability at 24 h, 4 µM [4] of the same compound?
A: 48.4%

Q: What about the viability at 4 µM [5] of the same compound?
A: 70.4%

Q: And the viability at 4 µM [6]?
A: 67.4%

Q: For COc1cc2c(cc1OCC#Cc1ccccc1C#Cc1ccccc1)N=C[C@@H]1CCCN1C2=O, which Activity [1] is on record?
A: 6.3%

Q: And the viability at 4 µM [2]?
A: 46.1%

Q: And the viability at 4 µM [3]?
A: 13.1%

Q: And the viability at 24 h, 4 µM [4]?
A: 48.9%

Q: And the viability at 4 µM [5]?
A: 48.9%

Q: What about the viability at 4 µM [6] of the same compound?
A: 70.9%

Q: With COc1cc2c(cc1O)N=C[C@@H]1CCCN1C2=O as the compound, how does the Activity [1] read?
A: 10%

Q: And the viability at 4 µM [2]?
A: 63.4%

Q: What about the viability at 4 µM [3] of the same compound?
A: 50.2%

Q: And the viability at 24 h, 4 µM [4]?
A: 68.9%

Q: What about the viability at 4 µM [5] of the same compound?
A: 72.3%

Q: And the viability at 4 µM [6]?
A: 73.9%

Q: With COc1cc2c(cc1OC/C=C\COCC#Cc1ccccc1C#Cc1ccccc1)N=C[C@@H]1CCCN1C2=O as the compound, how does the Activity [1] read?
A: 15.6%

Q: And the viability at 4 µM [2]?
A: 39.1%

Q: What about the viability at 4 µM [3] of the same compound?
A: 33.9%

Q: And the viability at 24 h, 4 µM [4]?
A: 44%

Q: And the viability at 4 µM [5]?
A: 44%

Q: And the viability at 4 µM [6]?
A: 44%

Q: Which results are given for COc1cc2c(cc1OCCCC#Cc1ccccc1C#Cc1ccccc1)N=C[C@@H]1CCCN1C2=O?
A: Activity [7]: Dose-dependent effect; Activity [8]: inactive; GI50 [9]: 478 nM; GI50 [10]: 394 nM; Activity [11]: 25.4%; Activity [12]: 17.4%; Activity [13]: Dose-dependent effect; Activity [1]: 14.5%; Activity [14]: Active; Activity [15]: Active; GI50 [16]: 520 nM; viability at 4 µM [2]: 47.2%; GI50 [17]: 779 nM; Activity [18]: 13.7%; viability at 4 µM [3]: 22.3%; GI50 [19]: 641 nM; viability at 24 h, 4 µM [4]: 28.7%; GI50 [20]: 422 nM; viability at 4 µM [5]: 49.7%; GI50 [21]: 648 nM; viability at 4 µM [6]: 87.7%; GI50 [22]: 468 nM; GI50 [23]: 924 nM; GI50 [24]: 549 nM; Activity [25]: Active; GI50 [26]: 305 nM; GI50 [27]: 285 nM; GI50 [28]: 686 nM; GI50 [29]: 485 nM; Activity [30]: 14.5%; Activity [31]: 2.1%; Activity [32]: 1.5%; Activity [33]: 2.2%

Q: For COc1cc2c(cc1OCCCCC#Cc1ccccc1C#Cc1ccccc1)N=C[C@@H]1CCCN1C2=O, which Activity [1] is on record?
A: 13.2%

Q: And the viability at 4 µM [2]?
A: 49.5%

Q: And the viability at 4 µM [3]?
A: 28.3%

Q: What about the viability at 24 h, 4 µM [4] of the same compound?
A: 19.2%

Q: And the viability at 4 µM [5]?
A: 85.2%

Q: What about the viability at 4 µM [6] of the same compound?
A: 75.2%

Q: For COc1cc2c(cc1OCCCCCCNC(=O)c1cc3ccccc3[nH]1)N=C[C@@H]1CCCN1C2=O, which Activity [11] is on record?
A: 19.4%

Q: What about the Activity [14] of the same compound?
A: Active

Q: And the Activity [15]?
A: Active

Q: And the Activity [34]?
A: Active

Q: Which results are given for COc1cc2c(cc1OC/C=C/COCCC#Cc1ccccc1C#Cc1ccccc1)N=C[C@@H]1CCCN1C2=O?
A: Activity [1]: 13.6%; viability at 4 µM [2]: 46.2%; viability at 4 µM [3]: 33.4%; viability at 24 h, 4 µM [4]: 35.2%; viability at 4 µM [5]: 59.2%; viability at 4 µM [6]: 85.2%

Reference: ChEMBL document CHEMBL1143366, “Synthesis and antitumor activity of novel enediyne-linked pyrrolo[2,1-c][1,4]benzodiazepine hybrids” (Bioorg Med Chem, 2009)
